Data as given in PubChem BioAssay AID540324 (Johns Hopkins Ion Channel Center, 2011).
Calls of active or inactive are those of the source.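 How the source made its calls: active means maximum inhibition above 30% at any tested concentration, with a dose response curve fitted; inactive means no inhibition at any dose or no dose response curve.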

experiment: parental HEK293 potassium flux blockers – cell-based, FluxOR thallium flux, concentration-response, set 2, counter-screen for KCNK9 inhibitor project, SAR follow-up (AID 540324); details: FluxOR fluorescence ratio; series mostly up to 30 µM
In short: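 Assay system: parental HEK293 cells. Probe or stimulus: K+/Tl+ sulfate stimulus, 5x stock. Compound dosing: 10 concentrations. Times: dye loading 90 min at room temperature in dark, compound exposure 20 min. Technique: FluxOR thallium-flux fluorescence. Repeats: at least two replicates per compound.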

Row | Structure (SMILES) | outcome
1 | COc1ccccc1C(=O)Nc1cccc(NC(=O)c2ccccc2C(C)C)c1 | inactive
2 | Cc1cccc(C(=O)Nc2cccc(NC(=O)c3ccco3)c2)c1 | inactive
3 | CCOc1ccccc1NC(=O)c1cccc(NC(=O)c2ccc(C)cc2)c1 | inactive
4 | CCOc1ccccc1NC(=O)c1cccc(NC(=O)C2CCCCC2)c1 | inactive
5 | O=C(Nc1cccc(NC(=O)c2cccc(Cl)c2)c1)c1ccccc1 | inactive
6 | Cc1ccc(-c2n[nH]c(=S)n2C(C)C2CC3CCC2C3)cc1 (stereo not given) | inactive
7 | O=C(Nc1cccc(NC(=O)c2cccnc2)c1)c1ccccc1 | inactive
8 | Cc1cccc(C(=O)Nc2ccccc2NC(=O)c2ccccc2)c1 | inactive
9 | COc1ccccc1C(=O)Nc1cccc(NC(=O)c2ccccc2OC)c1 | inactive
10 | O=C(Nc1cccc(NC(=O)c2ccoc2)c1)c1ccccc1 | inactive
11 | CCOc1ccccc1NC(=O)c1cccc(NC(=O)C(C)(C)C)c1 | inactive
12 | COc1ccccc1NC(=O)c1cccc(NC(=O)C2CCCC2)c1 | inactive
13 | CC(C1CC2CCC1C2)n1c(C2CCOC2)n[nH]c1=S (stereo not given) | inactive
14 | COc1ccccc1-c1n[nH]c(=S)n1C(C)C1CC2CCC1C2 (stereo not given) | inactive
15 | Cc1cccc(C(=O)Nc2cccc(NC(=O)c3ccncc3)c2)c1 | inactive
16 | CC(C1CC2CCC1C2)n1c(-c2cccc(Cl)c2)n[nH]c1=S (stereo not given) | inactive
17 | CC(c1ccco1)n1c(-c2ccoc2)n[nH]c1=S (stereo not given) | inactive
18 | O=C(Nc1cccc(NC(=O)c2ccc(Cl)cc2)c1)c1ccccc1 | inactive

Row | Structure (SMILES) | outcome
19 | Cc1cccc(C(=O)Nc2cccc(NC(=O)c3ccccc3OCC(C)C)c2)c1 | inactive
20 | COc1cccc(C(=O)Nc2cccc(NC(=O)c3ccccc3)c2)c1 | inactive
21 | Cc1ccccc1-c1n[nH]c(=S)n1C(C)C1CC2CCC1C2 (stereo not given) | inactive
22 | O=C(Nc1cccc(NC(=O)c2cccc(C(F)(F)F)c2)c1)c1ccccc1 | inactive
23 | Cc1cccc(C(=O)Nc2cccc(NC(=O)c3ccc(Cl)cc3)c2)c1 | inactive
24 | Cc1cccc(-c2n[nH]c(=S)n2C(C)C2CC3CCC2C3)c1 (stereo not given) | inactive
25 | Cc1cccc(C(=O)Nc2cccc(NC(=O)c3cccc(Cl)c3)c2)c1 | inactive
26 | COc1ccc(-c2n[nH]c(=S)n2C(C)C2CC3CCC2C3)cc1 (stereo not given) | inactive
27 | O=C(Nc1cccc(NC(=O)c2ccccc2Cl)c1)c1ccccc1 | inactive
28 | CCOc1ccccc1NC(=O)c1cccc(NC(=O)c2cccc(C(F)(F)F)c2)c1 | inactive
29 | CCOc1ccccc1NC(=O)c1cccc(NC(=O)c2ccc(OC)cc2)c1 | inactive
30 | COc1ccccc1C(=O)Nc1cccc(NC(=O)c2ccccc2OC(F)(F)F)c1 | inactive
31 | CC(C1CC2CCC1C2)n1c(-c2ccccc2)n[nH]c1=S (stereo not given) | inactive
32 | O=C(Nc1cccc(NC(=O)c2cccc(F)c2)c1)c1ccccc1 | inactive
33 | CN(C)c1ccc(C(=O)Nc2cccc(NC(=O)c3ccccc3)c2)cc1 | inactive
34 | CCOc1ccccc1C(=O)Nc1cccc(NC(=O)C2CCCC2)c1 | inactive
35 | CC(C1CC2CCC1C2)n1c(-c2ccsc2)n[nH]c1=S (stereo not given) | inactive
